In ChEMBL document CHEMBL1128599, “Nucleoside conjugates. 14. Synthesis and antitumor activity of 1-beta-D-arabinofuranosylcytosine conjugates of ether lipids with improved water solubility” (J Med Chem, 1995) one finds No. of mice, ILS and solubility data, which are given here for seven compounds.

The test system of data set [1] is Mus musculus. As to the kind of experiment: Number of mice (out of 6 mice) survived after treatment with 150 mg/kg/day of compound on 1, 5, 9 day treatment schedule for 45 days. Format: functional. In short, it runs like this:
(§1)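 Groups of 6 male DBA/2Ros mice (20–29 g) were inoculated ip on day 0 with 1 × 10⁶ L1210 cells. Conjugate was given ip as a shaken or sonicated aqueous solution from day 1, over a wide dose range. Optimal-dose results are reported as ILS = (T/C − 1) × 100 from median survival, or as 45-day survivors.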

For data set [2], the system named is Mus musculus. The data set is described as follows: Antitumor activity at 200 mg/kg/day on a 1 day treatment schedule, qd against L1210 infected mice was expressed as increase in life span (ILS). The class given is functional. The following applies: L1210, 24 h. In short, it runs like this: as §1
A short description of data set [3]: Solubility in water determined by UV absorption at 272 nm. Conditions: read-out: S. Format: physicochemical.
The test system of data set [4] is Mus musculus. The data set is described as follows: Number of mice (out of 6 mice) survived after treatment with 200 mg/kg/day of compound on a 1 day treatment schedule for 45 days. Format: functional. In short, it runs like this: as §1
Data set [5] concerns Mus musculus. The data set is described as follows: Antitumor activity at 150 mg/kg/day on 1, 5, 9 day treatment schedule, qd against L1210 infected mice was expressed as increase in life span (ILS). The class given is functional. The following applies: L1210, 216 h. In short, it runs like this: as §1
The test system of data set [6] is Mus musculus. As to the kind of experiment: Antitumor activity at 300 mg/Kg/day on a 1 day treatment schedule, qd against L1210 infected mice was expressed as increase in life span (ILS). The class given is functional. Conditions: L1210, 24 h. The essentials:
as §1

In data set [7] the test system is Mus musculus. As to the kind of experiment: Number of mice (out of 6 mice) survived after treatment with 300 mg/kg/day of compound on a 1 day treatment schedule for 45 days. Format: functional. The essentials: as §1
For data set [8], the system named is Mus musculus. As to the kind of experiment: Number of mice (out of 6 mice) survived after treatment with 200 mg/kg/day of compound on a 1,7 day treatment schedule for 45 days. The class given is functional. In short, it runs like this:
as §1

The test system of data set [9] is Mus musculus. The data set is described as follows: Antitumor activity at 300 mg/kg/day on a 1,7 day treatment schedule, qd against L1210 infected mice was expressed as increase in life span (ILS). The class given is functional. In short, it runs like this: as §1
The test system of data set [10] is Mus musculus. The data set is described as follows: Number of mice (out of 6 mice) survived after treatment with 300 mg/kg/day of compound on a 1,7 day treatment schedule for 45 days. The class given is functional. The essentials:
as §1

In data set [11] the test system is Mus musculus. As to the kind of experiment: Antitumor activity at 150 mg/kg/day on 1, 5, 9 day treatment schedule, qd against L1210 infected mice by shaking method was expressed as increase in life span (ILS). Format: functional. Conditions: L1210, 216 h. The essentials: (§2)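 Male DBA/2Ros mice (20–29 g, groups of 6) got 1 × 10⁶ L1210 leukemia cells ip on day 0. Ip treatment started day 1. Conjugate was shaken in sterile water for 2 h at room temperature, then 0.22 μm filtered. Mice were observed 45 days. Read-outs were median survival T/C with ILS = (T/C − 1) × 100, or 45-day survivors.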

The test system of data set [12] is Mus musculus. The data set is described as follows: Antitumor activity at 200 mg/kg/day on a 1 day treatment schedule, qd against L1210 infected mice by sonication method was expressed as increase in life span (ILS). Conditions: L1210, 24 h. Format: functional. The essentials:
(§3)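 L1210 cells (1 × 10⁶) were inoculated ip into male DBA/2Ros mice (20–29 g, 6 per group) on day 0. Ip dosing began day 1. Conjugate in water suspension was sonicated 2 min (20–60 °C), then 0.22 μm filtered. Over a 45-day observation, read-outs were median survival T/C, ILS = (T/C − 1) × 100, or number alive at day 45.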

The test system of data set [13] is Mus musculus. The data set is described as follows: Antitumor activity at 300 mg/kg/day on a 1 day treatment schedule, qd against L1210 infected mice by shaking method was expressed as increase in life span (ILS). The class given is functional. The following applies: L1210, 24 h. In short, it runs like this: as §2
For data set [14], the system named is Mus musculus. The data set is described as follows: Antitumor activity at 200 mg/kg/day on a 1 day treatment schedule, qd against L1210 infected mice by shaking method was expressed as increase in life span (ILS). Format: functional. Conditions: L1210, 24 h. In short, it runs like this: as §2
Data set [15] has as its system Mus musculus. As to the kind of experiment: Antitumor activity at 300 mg/kg/day on a 1,7 day treatment schedule, qd against L1210 infected mice by shaking method was expressed as increase in life span (ILS). Format: functional. The essentials:
as §2

Data set [16] concerns Mus musculus. The data set is described as follows: Antitumor activity at 300 mg/kg/day on a 1 day treatment schedule, qd against L1210 infected mice by sonication method was expressed as increase in life span (ILS). Format: functional. The following applies: L1210, 24 h. In short, it runs like this: as §3
Data set [17] concerns Mus musculus. The data set is described as follows: Antitumor activity at 150 mg/kg/day on 1, 5, 9 day treatment schedule, qd against L1210 infected mice by sonication method was expressed as increase in life span (ILS). The following applies: L1210, 216 h. The class given is functional. The essentials:
as §3

Data set [18] has as its system Mus musculus. The data set is described as follows: Number of mice (out of 6 mice) survived after treatment with 150 mg/kg/day of compound on 1, 5, 9 day by sonication method treatment schedule for 45 days. The class given is functional. In short, it runs like this:
as §3

Data set [19] relates to Mus musculus. As to the kind of experiment: Number of mice (out of 6 mice) survived after treatment with 300 mg/kg/day of compound on a 1 day by sonication method treatment schedule for 45 days. The class given is functional. The essentials:
as §3

For data set [20], the system named is Mus musculus. The data set is described as follows: Number of mice (out of 6 mice) survived after treatment with 300 mg/kg/day of compound on a 1 day by shaking method treatment schedule for 45 days. Format: functional. The essentials: as §2
For data set [21], the system named is Mus musculus. As to the kind of experiment: Number of mice (out of 6 mice) survived after treatment with 150 mg/kg/day of compound on 1, 5, 9 day by shaking method treatment schedule for 45 days. Format: functional. In short, it runs like this: as §2
In data set [22] the test system is Mus musculus. The data set is described as follows: Antitumor activity at 200 mg/kg/day on a 1,7 day treatment schedule, qd against L1210 infected mice was expressed as increase in life span (ILS). The class given is functional. In short, it runs like this: as §1

Several values for one entry are separate records, joined by “and”; a condition that tells them apart may be missing. Equal entries are not always repeated. Some results are limits rather than exact numbers.

Broadly, the ILS is how much longer treated animals lived than controls. Low readings indicate a small benefit in survival, high ones a large benefit in survival. On to `CCCCCCCCCCCCCC(=O)OC(COCCCCCCCCCCCC)COP(=O)([O-])OP(=O)([O-])OC[C@H]1OC(n2ccc(N)nc2=O)[C@@H](O)[C@@H]1O.[Na+].[Na+]` (stereo not given in full), for which the No. of mice in the data set with Mus musculus [1] is on record as 3; with Mus musculus [4] it was 0. Besides, the ILS at 200 mg/kg/day in the data set with Mus musculus [2] is 69%. For the same compound, in [3], the solubility is greater than 146 mM. For the same compound, the ILS at 150 mg/kg/day with Mus musculus [5] is greater than 394%.

As for `CCCCCCCCCCCCCCCCOCC(COP(=O)([O-])OP(=O)([O-])OC[C@H]1OC(n2ccc(N)nc2=O)[C@@H](O)[C@@H]1O)OC(=O)CCCCCCCCCCC.[Na+].[Na+]` (stereo not given in full), the results for the No. of mice with Mus musculus [1], with Mus musculus [7] and in the data set on Mus musculus [8] were 5, 0 and 3, respectively. Moreover, the solubility in [3] was greater than 132 mM. Besides, the ILS at 300 mg/kg/day was 119% in the data set with Mus musculus [6] and greater than 350% in the data set on Mus musculus [9]. Further, in the data set with Mus musculus [5], the ILS at 150 mg/kg/day is greater than 463%.

Take `CCCCCCCCCCCCCCCCOCC(COP(=O)([O-])OP(=O)([O-])OC[C@H]1OC(n2ccc(N)nc2=O)[C@@H](O)[C@@H]1O)OC(=O)CCCCCCCCCCCCCCC.[Na+].[Na+]` (stereo not given in full): the No. of mice in the data set on Mus musculus [1] and in the data set on Mus musculus [4] was 3 in each case. In the data set with Mus musculus [2], this compound displayed an ILS at 200 mg/kg/day greater than 250%. In addition, the solubility in data set [3] was determined as 0.13 mM. The compound further displayed an ILS at 150 mg/kg/day with Mus musculus [5] of 306%.

In the case of `CCCCCCCCCCCCCCCC(=O)OC(COCCCCCCCCCCCCCC)COP(=O)([O-])OP(=O)([O-])OC[C@H]1OC(n2ccc(N)nc2=O)[C@@H](O)[C@@H]1O.[Na+].[Na+]` (stereo not given in full), the No. of mice in the data set with Mus musculus [10] was 1; in the data set with Mus musculus [1], 3 and 5; in the data set with Mus musculus [4], 2 and 1; in the data set with Mus musculus [7] it was 4 and 2. The ILS at 150 mg/kg/day was greater than 350% in the data set with Mus musculus [11] and greater than 463% with Mus musculus [17]. Besides, the values for the ILS at 200 mg/kg/day in the data set on Mus musculus [12] and in the data set on Mus musculus [14] were 206% and 275%, respectively. In addition, the solubility in data set [3] is greater than 43 mM. For the same compound, the ILS at 300 mg/kg/day is greater than 543% in the data set with Mus musculus [13], 107% in the data set with Mus musculus [15] and greater than 206% in the data set with Mus musculus [16].

For the compound `CCCCCCCCCCCCCCCCOCC(COP(=O)([O-])OP(=O)([O-])OC[C@H]1OC(n2ccc(N)nc2=O)[C@@H](O)[C@@H]1O)OC(=O)CCCCCCCCCCCCC.[Na+].[Na+]` (stereo not given in full), the ILS at 150 mg/kg/day with Mus musculus [11] and in the data set on Mus musculus [17] was greater than 463% each time. In addition, the No. of mice is recorded as 4 in the data set with Mus musculus [18], 3 in the data set on Mus musculus [19], 1 with Mus musculus [20] and 5 in the data set with Mus musculus [21]. Also, the solubility in data set [3] was greater than 107 mM. In addition, the ILS at 300 mg/kg/day with Mus musculus [13] was 258%; with Mus musculus [16] it was greater than 464%.

`CCCCCCCCCCCCCCOCC(COP(=O)([O-])OP(=O)([O-])OC[C@H]1OC(n2ccc(N)nc2=O)[C@@H](O)[C@@H]1O)OC(=O)CCCCCCCCCCCCC.[Na+].[Na+]` (stereo not given in full): the No. of mice in the data set on Mus musculus [1] worked out at 1; with Mus musculus [7] it was 0. In addition, the solubility in data set [3] was greater than 121 mM. Also, in the data set on Mus musculus [6], the ILS at 300 mg/kg/day was 178%. Also, the ILS at 150 mg/kg/day in the data set on Mus musculus [5] turned out to be 125%.

As for `CCCCCCCCCCCCCCCC(=O)OC(COCCCCCCCCCCCC)COP(=O)([O-])OP(=O)([O-])OC[C@H]1OC(n2ccc(N)nc2=O)[C@@H](O)[C@@H]1O.[Na+].[Na+]` (stereo not given in full), the results for the No. of mice in the data set on Mus musculus [1], in the data set with Mus musculus [4] and with Mus musculus [8] were 3, 0 and 0, respectively. Further, the ILS at 200 mg/kg/day worked out at 286% with Mus musculus [22] and 128% with Mus musculus [2]. For the same compound, the solubility in [3] is greater than 131 mM. In the data set on Mus musculus [5], the ILS at 150 mg/kg/day is greater than 313%.
